Source: paper PMC7253076 (Cell chemical biology, 2019)

Assays:
[1] = test system: motor neurons differentiated from human induced pluripotent stem cells derived from a healthy patient; assay: Motor neuron CPA survival assay, healthy-patient iPSC-derived motor neurons; assay type: cell-based; conditions: for rescue of CPA toxicity / neuroprotection: CPA-treated healthy human motor neurons, 72 h; for concentrations toxic to motor neurons in the absence of CPA: without CPA
[2] = test system: human stem-cell-derived motor neurons carrying the ALS-causing SOD1^A4V mutation; assay: Motor neuron CPA survival assay, SOD1^A4V ALS motor neurons; conditions: for EC50: Homo sapiens, Neuron, 72 h, read-out: EC50 in motor neuron survival assay; for maximum efficacy compared with compound 1 / concentrations that completely blocked the effects of CPA treatment / neuroprotection in CPA survival assay: CPA-treated SOD1^A4V motor neurons
[3] = test system: mouse stem cell-derived motor neurons; conditions: CPA-treated; ref Thams et al., 2019; cited from earlier work
JNK pathway = assay: Western blots of JNK pathway in CPA-treated motor neurons; assay type: cell-based, mouse; conditions: western blot, Fig. S2
Method in brief: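 Day-6 embryoid bodies from mouse ES cells (HB9::GFP reporter, human SOD1 transgene; RA 1 μM + SAG 0.5 μM) were given CPA 10 μM plus test compound 0.5 μM for 4 h, then lysed in HEPES/Triton/SDS buffer. Immunoblots used phospho-JNK (Thr183/Tyr185), phospho-c-Jun (Ser63), phospho-MKK4 (Ser257), total proteins and cleaved caspase 3 at 1:1000, with GAPDH at 1:3000. Signals normalised to GAPDH, phospho to total, and expressed as % of CPA; n = 2 differentiations; unpaired two-tailed t-tests.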

For `CCC(=O)Nc1cccc(Oc2nc(Nc3ccc(N4CCN(C)CC4)cc3OC)ncc2Cl)c1` [WZ4003], which “rescue of CPA toxicity / neuroprotection” value [1] is on record?
The value was “did not rescue CPA toxicity”.

And the “concentrations toxic to motor neurons in the absence of CPA” value [1]?
The value was “above 2 μM”.

With `CN1CC2CCC(C1)N2Cc1ccc(-c2cnc3[nH]cc(-c4cccc(Cl)c4)c3c2)cc1` [12f, 3-(3-Chlorophenyl)-5-(4-((3-methyl-3,8-diazabicyclo[3.2.1]octan-8-yl)methyl)phenyl)-1H-pyrrolo[2,3-b]pyridine] as the compound, how does the EC50 [2] read?
The EC50 was 110 nM.

And the “concentrations at which compound was toxic” value ([2]; motor neuron survival assay)?
Its value is “above 0.3 μM”.

With `O=C1Cc2c([nH]c3ccc(Br)cc23)-c2ccccc2N1` [kenpaullone] as the compound, how does the “protection of motor neurons from ER stress” value (“protection of motor neurons” for short) [3] read?
The value was “protect motor neurons from ER stress”.

With `CNC(=O)Nc1ccc(-c2c[nH]c3ncc(-c4ccc(CN5CCN(C)CC5)cc4)cc23)cc1` [7am, 1-Methyl-3-(4-(5-(4-((4-methylpiperazin-1-yl)methyl)phenyl)-1H-pyrrolo[2,3-b]pyridin-3-yl)phenyl)urea] as the compound, how does the “maximum efficacy compared with compound 1” value [2] read?
The value was “greater maximum efficacy than compound 1”.

Which results are given for `O[C@@H]1CCN(Cc2ccc(-c3cnc4[nH]cc(-c5cccc(Cl)c5)c4c3)cc2)C1` [12l, (R)-1-(4-(3-(3-Chlorophenyl)-1H-pyrrolo[2,3-b]pyridin-5-yl)benzyl)pyrrolidin-3-ol]?
inhibition of JNK pathway components (JNK pathway): effectively inhibit the same JNK pathway components as compound 1; concentrations that completely blocked the effects of CPA treatment [2]: < 0.3 µM

Which results are given for `CN1CCN(Cc2ccc(-c3cnc4[nH]cc(-c5ccc6[nH]ncc6c5)c4c3)cc2)CC1` [7v, 5-(5-(4-((4-Methylpiperazin-1-yl)methyl)phenyl)-1H-pyrrolo[2,3-b]pyridin-3-yl)-1H-indazole]?
maximum efficacy compared with compound 1 [2]: greater maximum efficacy than compound 1; EC50 [2]: < 220 nM

For `CN1CCN(Cc2ccc(-c3cnc4[nH]cc(-c5ccc(N)cc5)c4c3)cc2)CC1` [7e, 4-(5-(4-((4-Methylpiperazin-1-yl)methyl)phenyl)-1H-pyrrolo[2,3-b]pyridin-3-yl)aniline], which “maximum efficacy compared with compound 1” value [2] is on record?
The value was “greater maximum efficacy than compound 1”.

With `CN1CCN(Cc2ccc(-c3cnc4[nH]cc(-c5cccc(F)c5)c4c3)cc2)CC1` [7y, 3-(3-Fluorophenyl)-5-(4-((4-methylpiperazin-1-yl)methyl)phenyl)-1H-pyrrolo[2,3-b]pyridine] as the compound, how does the “maximum efficacy compared with compound 1” value [2] read?
The value was “greater maximum efficacy than compound 1”.

Which “maximum efficacy compared with compound 1” value [2] does the source give for `CN1CCN(Cc2ccc(-c3cnc4[nH]cc(-c5cccc(N)c5)c4c3)cc2)CC1` [7h, 3-(5-(4-((4-Methylpiperazin-1-yl)methyl)phenyl)-1H-pyrrolo[2,3-b]pyridin-3-yl)aniline] here?
Its value is “greater maximum efficacy than compound 1”.

And the EC50 [2]?
The EC50 was under 220 nM.

Which “maximum efficacy compared with compound 1” value [2] does the source give for `CNC(=O)Nc1cccc(-c2c[nH]c3ncc(-c4ccc(CN5CCN(C)CC5)cc4)cc23)c1` [7ak, 1-Methyl-3-(3-(5-(4-((4-methylpiperazin-1-yl)methyl)phenyl)-1H-pyrrolo[2,3-b]pyridin-3-yl)phenyl)urea] here?
The value was “greater maximum efficacy than compound 1”.

For `COC(=O)Nc1cccc(-c2c[nH]c3ncc(-c4ccc(CN5CCN(C)CC5)cc4)cc23)c1` [7al, Methyl (3-(5-(4-((4-methylpiperazin-1-yl)methyl)phenyl)-1H-pyrrolo[2,3-b]pyridin-3-yl)phenyl)carbamate], which “maximum efficacy compared with compound 1” value [2] is on record?
Its value is “greater maximum efficacy than compound 1”.

Which results are given for `O[C@@H]1CCN(Cc2ccc(-c3cnc4[nH]cc(-c5cccc(F)c5)c4c3)cc2)C1` [12i, (R)-1-(4-(3-(3-Fluorophenyl)-1H-pyrrolo[2,3-b]pyridin-5-yl)benzyl)pyrrolidin-3-ol]?
inhibition of JNK pathway components (JNK pathway): effectively inhibit the same JNK pathway components as compound 1; concentrations that completely blocked the effects of CPA treatment [2]: < 0.3 µM

With `CN1CCN(Cc2ccc(-c3cnc4[nH]cc(-c5cccc6c5oc5ccccc56)c4c3)cc2)CC1` [7c, 3-(Dibenzo[b,d]furan-4-yl)-5-(4-((4-methylpiperazin-1-yl)methyl)phenyl)-1H-pyrrolo[2,3-b]pyridine] as the compound, how does the “neuroprotection in CPA survival assay” value [2] read?
The value was “completely ineffective”.

For `CN1CCN(Cc2ccc(-c3cnc4[nH]cc(-c5ccccc5)c4c3)cc2)CC1` [7ac, 5-(4-((4-Methylpiperazin-1-yl)methyl)phenyl)-3-phenyl-1H-pyrrolo[2,3-b]pyridine], which “maximum efficacy compared with compound 1” value [2] is on record?
The value was “greater maximum efficacy than compound 1”.

With `COC(=O)[C@@]1(O)C[C@H]2O[C@]1(C)n1c3ccccc3c3c4c(c5c6ccccc6n2c5c31)C(=O)NC4` [K252a] as the compound, how does the “protection of motor neurons” value [3] read?
Its value is “protect motor neurons from ER stress”.

With `O=C1Cc2c([nH]c3ccc([N+](=O)[O-])cc23)-c2ccccc2N1` [alsterpaullone] as the compound, how does the “rescue of CPA toxicity / neuroprotection” value [1] read?
Its value is “more potent than kenpaullone”.

For `Cn1c2ccccc2c2c3c(c4c5ccccc5n(CCC#N)c4c21)CNC3=O` [Gö6976], which “protection of motor neurons” value [3] is on record?
Its value is “protect motor neurons from ER stress”.

For `Nc1ccc(-c2cnc(N)c(-c3ccc(Cl)cc3)c2)cn1` [PF-6260933], which “rescue of CPA toxicity / neuroprotection” value [1] is on record?
The value was “neuroprotective”.

For `CN1CCN(Cc2ccc(-c3cnc4[nH]cc(-c5cccc([N+](=O)[O-])c5)c4c3)cc2)CC1` [7p, 5-(4-((4-Methylpiperazin-1-yl)methyl)phenyl)-3-(3-nitrophenyl)-1H-pyrrolo[2,3-b]pyridine], which “maximum efficacy compared with compound 1” value [2] is on record?
The value was “greater maximum efficacy than compound 1”.

With `OCCN1CCN(Cc2ccc(-c3cnc4[nH]cc(-c5cccc(F)c5)c4c3)cc2)CC1` [12h, 2-(4-(4-(3-(3-Fluorophenyl)-1H-pyrrolo[2,3-b]pyridin-5-yl)benzyl)piperazin-1-yl)ethan-1-ol] as the compound, how does the “inhibition of JNK pathway components” value (JNK pathway) read?
Its value is “effectively inhibit the same JNK pathway components as compound 1”.

And the “concentrations that completely blocked the effects of CPA treatment” value [2]?
The value was under 0.3 µM.

Which EC50 [2] does the source give for `CN1CCN(Cc2ccc(-c3cnc4[nH]cc(-c5ccc(N)nc5)c4c3)cc2)CC1` [7m, 5-(5-(4-((4-Methylpiperazin-1-yl)methyl)phenyl)-1H-pyrrolo[2,3-b]pyridin-3-yl)pyridin-2-amine] here?
The EC50 was under 220 nM.

For `Cc1cc(-c2c[nH]c3ncc(-c4ccc(CN5CCN(C)CC5)cc4)cc23)cnc1N` [7l, 3-Methyl-5-(5-(4-((4-methylpiperazin-1-yl)methyl)phenyl)-1H-pyrrolo[2,3-b]pyridin-3-yl)pyridin-2-amine], which “maximum efficacy compared with compound 1” value [2] is on record?
The value was “greater maximum efficacy than compound 1”.

And the EC50 [2]?
The EC50 was under 220 nM.

For `Cc1nc(Nc2cnn(C3CCNCC3)c2)nc2c1N(C)C(=O)c1cc3ccccc3cc1N2C` [HTH 01–015], which “rescue of CPA toxicity / neuroprotection” value [1] is on record?
The value was “did not rescue CPA toxicity”.

What about the “concentrations toxic to motor neurons in the absence of CPA” value [1] of the same compound?
The value was “above 2 μM”.

For `CN1CCN(Cc2ccc(-c3cnc4[nH]cc(-c5cccc(NC(=O)NCc6ccco6)c5)c4c3)cc2)CC1` [7ay, 1-(Furan-2-ylmethyl)-3-(3-(5-(4-((4-methylpiperazin-1-yl)methyl)phenyl)-1H-pyrrolo[2,3-b]pyridin-3-yl)phenyl)urea], which “neuroprotection in CPA survival assay” value [2] is on record?
The value was “completely ineffective”.

Which results are given for `CN1CCN(Cc2ccc(-c3cnc4[nH]cc(-c5cccc6[nH]ncc56)c4c3)cc2)CC1` [7aa, 4-(5-(4-((4-Methylpiperazin-1-yl)methyl)phenyl)-1H-pyrrolo[2,3-b]pyridin-3-yl)-1H-indazole]?
maximum efficacy compared with compound 1 [2]: greater maximum efficacy than compound 1; EC50 [2]: < 220 nM
